ChEMBL document CHEMBL5303300, “EUbOPEN Chemogenomics Library - Multiplex” (2023)
Where “and” joins values, the source holds several entries; their conditions need not be identical. Equal values may be shown once.

Test system: Fibroblast
Assay: Multiplex assay against human fibroblast
Type: toxicity, cell-based
Conditions: number of replicates 2
Method in brief: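 Cells were classed with CellPathfinder machine-learning gating, first as Hoechst high-intensity objects or normal cells, then (normal cells) as healthy, pyknosed or fragmented nuclei, and finally (pyknosed cells) as mitotic or apoptotic. Staining of live cells at seeding used Hoechst33342, BioTracker Green Microtubule Cytoskeleton Dye, MitoTracker Red and Annexin V Alexa Fluor 680, with imaging on a CQ1 microscope at 37°C and 5% CO2 after compound addition. Tubulin, mitochondrial-mass and membrane-permeability phenotypes are per cents of healthy-nucleus cells.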

[1] = 12 h, 1 µM, compound concentration 1 uM
[2] = 12 h, 10 µM, compound concentration 10 uM
[3] = 24 h, 1 µM, compound concentration 1 uM
[4] = 24 h, 10 µM, compound concentration 10 uM
[5] = 48 h, 1 µM, compound concentration 1 uM
[6] = 48 h, 10 µM, compound concentration 10 uM

## CN1CCc2cc(Cl)c(O)cc2[C@@H](c2ccccc2)C1.Cl
[1]
  Population Apoptotic (%): 46% and 55%
  Population Fragmented Nuclei (%): 10% and 17%
  Population Healthy Nuclei (%): 63%
  Population Hoechst High Intensity Objects (%): 1% and 0%
  Population Membrane Permeable-Phenotype (%): 10% and 6%
  Population Mitochondria Different-Phenotype (%): 1% and 4%
  Population Mitotic Cells (%): 53% and 44%
  Population Normal (%): 98% and 99%
  Population Pyknosed Nuclei (%): 26% and 18%
  Population Tubulin-Different-Phenotype (%): 15% and 14%
  Total Cell Count: 175 and 235
[2]
  Population Apoptotic (%): 43% and 53%
  Population Fragmented Nuclei (%): 11% and 17%
  Population Healthy Nuclei (%): 71% and 78%
  Population Hoechst High Intensity Objects (%): 0%
  Population Membrane Permeable-Phenotype (%): 4% and 3%
  Population Mitochondria Different-Phenotype (%): 3% and 4%
  Population Mitotic Cells (%): 56% and 46%
  Population Normal (%): 100%
  Population Tubulin-Different-Phenotype (%): 21% and 12%
  Total Cell Count: 244 and 283
[3]
  Population Apoptotic (%): 52% and 62%
  Population Fragmented Nuclei (%): 6% and 18%
  Population Healthy Nuclei (%): 69% and 67%
  Population Hoechst High Intensity Objects (%): 1% and 0%
  Population Membrane Permeable-Phenotype (%): 12% and 7%
  Population Mitochondria Different-Phenotype (%): 0% and 1%
  Population Mitotic Cells (%): 47% and 37%
  Population Normal (%): 98% and 100%
  Population Pyknosed Nuclei (%): 23% and 14%
  Population Tubulin-Different-Phenotype (%): 20% and 11%
  Total Cell Count: 161 and 242
[4]
  Population Apoptotic (%): 65% and 83%
  Population Fragmented Nuclei (%): 16% and 21%
  Population Healthy Nuclei (%): 76%
  Population Hoechst High Intensity Objects (%): 0%
  Population Membrane Permeable-Phenotype (%): 3% and 2%
  Population Mitochondria Different-Phenotype (%): 2% and 0%
  Population Mitotic Cells (%): 35% and 16%
  Population Normal (%): 100%
  Population Pyknosed Nuclei (%): 7% and 2%
  Population Tubulin-Different-Phenotype (%): 20% and 10%
  Total Cell Count: 265 and 295
[5]
  Population Apoptotic (%): 53% and 75%
  Population Fragmented Nuclei (%): 9% and 18%
  Population Healthy Nuclei (%): 72% and 73%
  Population Hoechst High Intensity Objects (%): 0%
  Population Membrane Permeable-Phenotype (%): 8% and 4%
  Population Mitochondria Different-Phenotype (%): 1% and 2%
  Population Mitotic Cells (%): 46% and 25%
  Population Normal (%): 100% and 99%
  Population Pyknosed Nuclei (%): 18% and 8%
  Population Tubulin-Different-Phenotype (%): 11% and 7%
  Total Cell Count: 175 and 251
[6]
  Population Apoptotic (%): 76% and 100%
  Population Fragmented Nuclei (%): 21% and 26%
  Population Healthy Nuclei (%): 73% and 72%
  Population Hoechst High Intensity Objects (%): 0%
  Population Membrane Permeable-Phenotype (%): 4% and 1%
  Population Mitochondria Different-Phenotype (%): 0%
  Population Mitotic Cells (%): 23% and 0%
  Population Normal (%): 100%
  Population Pyknosed Nuclei (%): 4% and 0%
  Population Tubulin-Different-Phenotype (%): 12% and 3%
  Total Cell Count: 292 and 324

## CN[C@@H]1CC[C@@H](c2ccc(Cl)c(Cl)c2)c2ccccc21.Cl
[1]
  Population Apoptotic (%): 43% and 37%
  Population Fragmented Nuclei (%): 14% and 18%
  Population Healthy Nuclei (%): 55% and 62%
  Population Hoechst High Intensity Objects (%): 0%
  Population Membrane Permeable-Phenotype (%): 12% and 9%
  Population Mitochondria Different-Phenotype (%): 2% and 0%
  Population Mitotic Cells (%): 56% and 62%
  Population Normal (%): 100% and 99%
  Population Pyknosed Nuclei (%): 29% and 19%
  Population Tubulin-Different-Phenotype (%): 37% and 20%
  Total Cell Count: 194
[2]
  Population Apoptotic (%): 28% and 53%
  Population Fragmented Nuclei (%): 17% and 15%
  Population Healthy Nuclei (%): 56% and 55%
  Population Hoechst High Intensity Objects (%): 0%
  Population Membrane Permeable-Phenotype (%): 11% and 8%
  Population Mitochondria Different-Phenotype (%): 10% and 14%
  Population Mitotic Cells (%): 71% and 46%
  Population Normal (%): 100% and 99%
  Population Pyknosed Nuclei (%): 26% and 28%
  Population Tubulin-Different-Phenotype (%): 82% and 77%
[3]
  Population Apoptotic (%): 43% and 40%
  Population Fragmented Nuclei (%): 16% and 17%
  Population Healthy Nuclei (%): 57% and 65%
  Population Hoechst High Intensity Objects (%): 0% and 1%
  Population Membrane Permeable-Phenotype (%): 8% and 2%
  Population Mitochondria Different-Phenotype (%): 1% and 4%
  Population Mitotic Cells (%): 56% and 60%
  Population Normal (%): 99% and 98%
  Population Pyknosed Nuclei (%): 25% and 16%
  Population Tubulin-Different-Phenotype (%): 39% and 19%
[4]
  Population Apoptotic (%): 53% and 65%
  Population Fragmented Nuclei (%): 13% and 15%
  Population Healthy Nuclei (%): 56% and 53%
  Population Hoechst High Intensity Objects (%): 0%
  Population Membrane Permeable-Phenotype (%): 7% and 5%
  Population Mitochondria Different-Phenotype (%): 29% and 49%
  Population Mitotic Cells (%): 46% and 34%
  Population Normal (%): 100% and 99%
  Population Pyknosed Nuclei (%): 30% and 32%
  Population Tubulin-Different-Phenotype (%): 89% and 88%
  Total Cell Count: 212 and 201
[5]
  Population Apoptotic (%): 78% and 55%
  Population Fragmented Nuclei (%): 21% and 22%
  Population Healthy Nuclei (%): 60% and 64%
  Population Hoechst High Intensity Objects (%): 0%
  Population Membrane Permeable-Phenotype (%): 2% and 3%
  Population Mitochondria Different-Phenotype (%): 0%
  Population Mitotic Cells (%): 21% and 44%
  Population Normal (%): 99%
  Population Pyknosed Nuclei (%): 17% and 12%
[6]
  Population Apoptotic (%): 75% and 88%
  Population Fragmented Nuclei (%): 12% and 14%
  Population Healthy Nuclei (%): 66% and 51%
  Population Hoechst High Intensity Objects (%): 1% and 0%
  Population Membrane Permeable-Phenotype (%): 11% and 1%
  Population Mitochondria Different-Phenotype (%): 40% and 47%
  Population Mitotic Cells (%): 24% and 11%
  Population Normal (%): 98% and 100%
  Population Pyknosed Nuclei (%): 21% and 34%
  Population Tubulin-Different-Phenotype (%): 84% and 69%
  Total Cell Count: 196
